Source: PubChem
NPY-Y2 PAM-ag: potentiators or agonists of human neuropeptide Y receptor Y2; activation, % at 3.6 µM; P49146; AID 1359; hit rate 0.45% among 220,000; cells expressing NPY-Y2, potentiator/agonist read-out; in the data active = activation above about 27%;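 note: cells stimulated with NPY near EC25 plus isoproterenol at EC100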
Target sequence (P49146 whole entry, looked up): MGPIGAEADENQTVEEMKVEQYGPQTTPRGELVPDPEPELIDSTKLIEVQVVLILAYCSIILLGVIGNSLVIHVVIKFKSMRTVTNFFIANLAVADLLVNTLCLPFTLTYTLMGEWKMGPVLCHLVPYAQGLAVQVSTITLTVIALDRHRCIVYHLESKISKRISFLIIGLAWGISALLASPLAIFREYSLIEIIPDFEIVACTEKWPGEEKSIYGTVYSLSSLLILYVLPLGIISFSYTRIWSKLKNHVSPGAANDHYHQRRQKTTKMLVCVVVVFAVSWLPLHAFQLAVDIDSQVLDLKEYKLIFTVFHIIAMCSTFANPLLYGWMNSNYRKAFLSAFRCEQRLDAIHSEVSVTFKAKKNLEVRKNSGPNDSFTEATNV
WT yeast gro inh: growth inhibition of WT yeast, mitochondrial fusion screen; inhibition, % at 10 µM; mitochondrial fusion phenotypic screen, WT strain; hit rate 2.1% among 190,000; in the data active = inhibition above about 58%; tested in S. cerevisiae
RAM network inh: inhibitors of the yeast RAM network; S. cerevisiae dse1pr::URA3 reporter, 5-FOA growth OD615, 2 d; analog-sensitive cbk1-as2 kinase mutant strain; inhibition, % at 50 µM; hit rate 1.8% among 190,000; AID 868;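 active = inhibition above a set limit, 3 SD over mean compound inhibition, cut at about 8.4% in these data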;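 note: inhibition rescues growth on 5-FOA so higher OD means more RAM inhibition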
NPY-Y2 antag: blocks the human neuropeptide Y Y2 receptor. P49146. inhibition, % at 2.7 µM. hit rate 0.99% among 140,000. NPY-Y2 expressing cells, antagonist mode
NPY-Y1 antag: NPY-Y1 (human) receptor antagonism; hit rate 1% among 200,000; HEK293-CNG Y1 cells, membrane potential fluorescence; NPY at EC95, then isoproterenol; inhibition, % at 3.6 µM; AID 1040;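 active = inhibition above the campaign mean inhibition of all tested compounds plus 3 SD, cut at about 20% in these data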
Target sequence (P25929 whole entry, looked up): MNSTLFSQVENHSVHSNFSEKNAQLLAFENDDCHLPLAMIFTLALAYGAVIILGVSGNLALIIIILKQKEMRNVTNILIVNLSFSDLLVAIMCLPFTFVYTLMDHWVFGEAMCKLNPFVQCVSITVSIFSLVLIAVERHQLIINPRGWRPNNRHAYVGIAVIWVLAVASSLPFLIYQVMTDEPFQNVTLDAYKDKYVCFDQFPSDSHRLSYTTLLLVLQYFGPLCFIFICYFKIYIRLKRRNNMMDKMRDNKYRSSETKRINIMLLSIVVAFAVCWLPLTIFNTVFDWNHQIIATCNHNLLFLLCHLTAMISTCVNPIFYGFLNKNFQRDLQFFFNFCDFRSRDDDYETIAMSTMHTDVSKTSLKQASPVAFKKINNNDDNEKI
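Test system – HEK293 Y1/CNG channel cell line · Also added – NPY agonist 25 nM, then isoproterenol 1 µM plus Ro 20-1724 25 µM · Compound dosing – one concentration, 3.6 µM, in 0.4% DMSO · Schedule – compound incubation 1 h at room temperature, readout 45 min post-stimulation · Technique – fluorescence, membrane potential probe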
NPY1 pot ag: human NPY-Y1 potentiation or agonism, primary screen; NPY-Y1 expressing cells, potentiator/agonist activation; activation, % at 3.6 µM; hit rate 0.37% among 220,000; AID 1304; in the data active = activation above about 33%, passing the limit was not always enough;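 note: cells stimulated with NPY at EC10 then isoproterenol at EC100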
NPY-Y1 ant conf: human NPY-Y1 antagonism, confirmation | shares compounds with NPY-Y1 antag | HEK293-CNG NPY-Y1, membrane potential fluorescence, cAMP; NPY challenge against isoproterenol-raised cAMP | inhibition, % at 3.6 µM | hit rate 21% among 1,200 | AID 1254; in the data active = inhibition above about 20%
NPY-Y2 antag ct: antagonizes human NPY-Y2, counter-screen to NPY-Y1 antagonists. inhibition, % at 3.6 µM. HEK293 NPY-Y2 CNG membrane potential fluorescence, antagonism; cells given NPY, then isoproterenol. hit rate 28% among 1,200. shares compounds with NPY-Y1 antag
Large screens that a line does not name were inactive (follow-up assays come after a bar, where shown). A selection: hits, their analogues and other compounds. The true share with any hit is near 4.9%. Cut-off read from the data, not from the text of the source, unless noted: active = inhibition above about 17%; inactive = the rest.

Nc1nc(N2CCN(Cc3ccccc3)CC2)n[nH]1	none (no result: NPY-Y2 antag)
COc1ccc(-c2cc(C(=O)Nc3ccccc3O)c3ccccc3n2)cc1OC	NPY-Y1 antag 27.2 (no result: NPY-Y2 antag) | NPY-Y1 ant conf inactive | NPY-Y2 antag ct 22.9
CCC(C)N1C(=O)CN(C2CCCCCC2)C(=O)C1c1ccccc1F (configuration not stated)	NPY-Y1 antag 24.3 (no result: NPY-Y2 antag) | NPY-Y1 ant conf inactive | NPY-Y2 antag ct inactive
Cc1[nH]c2ccccc2c1/C=N/NC(=O)c1cccc([N+](=O)[O-])c1	none (no result: NPY-Y2 antag)
N=c1n(CCN2CCOCC2)c2ccccc2n1Cc1ccccc1Br	NPY-Y1 antag 21 | NPY-Y1 ant conf inactive | NPY-Y2 antag ct inactive
O=C(NCC1CCCO1)C(c1cccs1)N(Cc1ccccc1Cl)C(=O)c1ccc(-c2ccccc2)[nH]1 (configuration not stated)	none
Cc1[nH]c2ccc(-c3nnc(SCC(=O)c4ccccc4F)o3)cc2c1C	none
CCOc1cccc2sc(N(CCN(CC)CC)C(=O)c3ccc(S(=O)(=O)N4CCCCC4)cc3)nc12	NPY-Y1 antag 26 (no result: NPY-Y2 antag) | NPY-Y1 ant conf inactive | NPY-Y2 antag ct inactive
Cc1cc(C(F)(F)F)n2nc(-c3sccc3-n3cccc3)cc2n1	none
Cc1ccccc1C(=O)NNC(=S)NC(=O)COc1ccccc1	none
COc1ccc(OC)c(-c2cc(C3CCN(c4ncccc4[N+](=O)[O-])CC3)[nH]n2)c1	none
Cc1ccc(C)n1-c1ccccc1N1CCCCC1	NPY-Y1 antag 56 (no result: NPY-Y2 antag) | NPY-Y1 ant conf inactive | NPY-Y2 antag ct inactive
NC(=O)C1CCN(c2ncccc2[N+](=O)[O-])CC1	none (no result: NPY-Y2 antag)
Cc1cc(/C=C2/SC(=S)N(c3cccc(C(F)(F)F)c3)C2=O)c(C)n1-c1cccnc1	NPY-Y1 antag 48 (no result: WT yeast gro inh, RAM network inh) | NPY-Y1 ant conf 35 | NPY-Y2 antag ct 24
Cc1ccc(CN(C(=O)Cn2nnc3ccccc32)C(C(=O)NCc2ccco2)c2ccc(C)o2)cc1 (configuration not stated)	none
Cc1ccc(Cl)cc1N1CCN(CC(O)COCc2ccco2)CC1 (configuration not stated)	NPY-Y1 antag 21.1 | NPY-Y1 ant conf inactive | NPY-Y2 antag ct inactive
Cc1nc(=O)c(-c2ccccc2)c(C)n1CCCO	none
Cc1ccc(C)c(N2CCN(C(=O)Cc3ccc(-n4c(=O)[nH]c5ccsc5c4=O)cc3)CC2)c1	none
O=C(O)CC(Cc1ccccc1)c1ccc2c(c1)OCO2 (configuration not stated)	NPY-Y1 antag 23 | NPY-Y1 ant conf inactive | NPY-Y2 antag ct inactive
Cc1ccccc1-c1nc(CN2CCC(C(=O)NCCCN3CC(C)CC(C)C3)CC2)c(C)o1 (configuration not stated)	NPY-Y1 antag 23.4 | NPY-Y1 ant conf inactive | NPY-Y2 antag ct 23.7
CCOc1ccc(C2=Nn3c(nnc3-c3ccccc3OC)SC2)cc1	NPY-Y1 antag 26 | NPY-Y1 ant conf inactive | NPY-Y2 antag ct 27
Cc1cccc(NC(=S)NNC(=S)NC2CCCCC2)c1C	none (no result: NPY-Y2 antag)
CN1CCN(C(=O)CCn2nc(-c3ccccc3)c3ccccc3c2=O)CC1	none
Cc1ccccc1NC(=O)C1CCCN(S(=O)(=O)c2cccc3cccnc23)C1 (configuration not stated)	NPY-Y1 antag 96.4 | NPY-Y1 ant conf inactive | NPY-Y2 antag ct inactive
c1ccc(OCc2nn3c(C4CCCCC4)nnc3s2)cc1	NPY-Y1 antag 27.4 | NPY-Y1 ant conf inactive | NPY-Y2 antag ct inactive
Cc1ccc(N=Cc2c(O)n(-c3cc(Cl)ccc3N3CCOCC3)c(=O)c3ccccc23)cc1C	NPY-Y1 antag 22.2 | NPY-Y1 ant conf inactive | NPY-Y2 antag ct 26.9
Cc1ccc(SCC(=O)N=C2NC(=O)CS2)cc1	NPY-Y1 antag 23 (no result: NPY-Y2 antag) | NPY-Y1 ant conf inactive | NPY-Y2 antag ct inactive
Cc1ccc(C)c(OCC(=O)N/N=C/c2c(C)nn(-c3ccccc3)c2Cl)c1	NPY-Y1 antag 21 | NPY-Y1 ant conf inactive | NPY-Y2 antag ct inactive
CC(=O)Nc1ccc(NS(=O)(=O)c2cc(Cl)ccc2Cl)cc1	none (no result: WT yeast gro inh, RAM network inh, NPY-Y2 antag, NPY-Y1 antag)
CCOC(=O)c1c(C)n(-c2ccc(C)cc2)c2ccc(O)c(CN(C)C)c12	NPY-Y1 antag 51 (no result: NPY-Y2 antag) | NPY-Y1 ant conf 52 | NPY-Y2 antag ct 55
C=CCSc1nnc(-c2cc3c(s2)-c2ccccc2CC3)o1	WT yeast gro inh 66, NPY-Y1 antag 21 | NPY-Y1 ant conf inactive | NPY-Y2 antag ct inactive
O=C(C1=C[C@H](c2ccc3c(c2)OCO3)C[C@H](OCc2ccc(CO)cc2)O1)N1CCCCCCC1	none (no result: NPY-Y2 antag)
CCc1nnc(NC(=O)CSc2nc(-c3ccccc3)c(-c3ccccc3)o2)s1	none
CCC(CC)=NNC(=O)c1ccccc1OCc1ccc(F)cc1	NPY-Y1 antag 21.1 | NPY-Y1 ant conf inactive | NPY-Y2 antag ct inactive
O=C(Nc1ccccc1N1CCN(C(=O)c2ccccc2)CC1)c1ccc(Cl)cc1	none (no result: NPY-Y2 antag)
CC(C)c1onc(C(=O)N2CCOCC2)c1[N+](=O)[O-]	none (no result: NPY-Y2 antag)
CC(=O)Nc1ccc(C(=O)OCc2ccccc2Cl)cc1	none
Cc1ccc(C(=O)CCC(=O)CCC(=O)O)cc1	none (no result: WT yeast gro inh, RAM network inh)
CC(C)CN(CC(C)C)C(=O)c1cccc(S(=O)(=O)N2CCc3ccccc32)c1	NPY-Y1 antag 29 (no result: NPY-Y2 antag) | NPY-Y1 ant conf inactive | NPY-Y2 antag ct inactive
O=C(CSCc1nc2ccccc2[nH]1)N1CCN(c2cccc(Cl)c2)CC1	NPY-Y1 antag 21.2 | NPY-Y1 ant conf inactive | NPY-Y2 antag ct inactive
O=C(O)C1C2CCCCC2=C2CCCCC2C1C(=O)c1ccccc1 (configuration not stated)	none (no result: WT yeast gro inh, RAM network inh, NPY-Y2 antag, NPY-Y1 antag)
Cn1c(Oc2ccccc2NCc2cccc(Br)c2)cc(=O)n(C)c1=O	NPY-Y1 antag 25.3 | NPY-Y1 ant conf inactive | NPY-Y2 antag ct inactive
Cc1oc(-c2ccccc2)nc1Cn1cccc1C1=NC(c2ccccc2)CO1 (configuration not stated)	NPY-Y1 antag 21.6 | NPY-Y1 ant conf 21.3 | NPY-Y2 antag ct 23.9
Cc1cccc2nc(-c3ccco3)c(Nc3ccc4c(c3)OCO4)n12	none (no result: NPY-Y2 antag)
Cc1noc(C)c1CSc1nnc(-c2ccccc2F)n1CCc1ccccc1	NPY-Y1 antag 20.5 | NPY-Y1 ant conf inactive | NPY-Y2 antag ct inactive
CN1CCc2c(n(CC(O)CNCc3ccccc3)c3ccccc23)C1=O (configuration not stated)	NPY-Y1 antag 22.5 (no result: NPY-Y2 antag) | NPY-Y1 ant conf inactive | NPY-Y2 antag ct inactive
NC(=O)NC(=O)COC(=O)c1ccccc1OCc1ccc(F)cc1	none (no result: WT yeast gro inh, RAM network inh, NPY-Y2 antag, NPY-Y1 antag)
CC(/C=C/c1ccc(C)o1)=C\C(=O)O	NPY-Y1 antag 22.4 | NPY-Y1 ant conf inactive | NPY-Y2 antag ct inactive
